The results in this text go back to ChEMBL document CHEMBL1149087, “Anticancer and antimalarial efficacy and safety of artemisinin-derived trioxane dimers in rodents” (J Med Chem, 2004).

The test system of one series is C2G cell line. In words: Inhibitory concentration to inhibit growth of C2G prostate cancer cell line by using MTT assay. Type of series: functional, cell-based, Homo sapiens. The note with it: Mus musculus. Summed up:
(§1)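 TRAMP mouse prostate cancer clonal lines, seeded at 2.5×10^4 (C1A), 2.0×10^4 (C2D, C2G) or 1.5×10^4 (C2H) cells/mL. Grown in DMEM high glucose with 10% FBS, insulin, pen-strep and 10^-8 M dihydrotestosterone at 37 °C, 5% CO2. After 24 h, switched to phenol-free medium with ethanol-dissolved compound. MTT read-out at 0, 24, 48 and 72 h: 4 h MTT, then SDS/HCl solubilisation overnight.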

The test system of another series is C2D cell line. As to the kind of experiment: Inhibitory concentration to inhibit growth of C2D prostate cancer cell line by using MTT assay. Type of series: functional, cell-based, Homo sapiens. The conditions noted are these: Mus musculus. An outline of the steps:
as §1

The test system of another series is Plasmodium falciparum. As to the kind of experiment: In vitro antimalarial activity for Plasmodium falciparum NF54 infected mice (Mus musculus). The series is classed as functional, organism-based. Summed up: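 In vitro antimalarial assay run in quadruplicate, with artemisinin as concurrent control (n = 3). EC50 taken from fitted dose-response curves.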
The subject of the next series is TRAMP-C1A. As to the kind of experiment: Inhibitory concentration to inhibit growth of C1A prostate cancer cell line by using MTT assay. The conditions noted are these: Mus musculus. Type of series: functional, cell-based. An outline of the steps:
as §1
(In general: Formazan colour is commonly taken as a measure of viable cells.)

Series [1] relates to Mus musculus. As to the kind of experiment: Compound was tested for number of animals that remain safe when administered intraperitoneally in mice (total no of deaths =250); 0/3. The series is classed as functional.
Series [2] is described as follows: Therapeutic index expressed as maximum tolerated / ED50 intravenously was determined. The conditions noted are these: iv; read-out: Therapeutic index. An outline of the steps:
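Therapeutic index calculated as maximum tolerated single ip dose in mice divided by iv ED50 (mg/kg/day × 4).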

In series [3] the test system is Mus musculus. As to the kind of experiment: Compound was tested for number of animals that remain safe when administered intraperitoneally in mice (total no of deaths =750); 3/3. The series is classed as functional.
A further series deals with TRAMP-C2H. In words: Inhibitory concentration to inhibit growth of C2H prostate cancer cell line by using MTT assay. Type of series: functional, cell-based. The note with it: Mus musculus. An outline of the steps: as §1
The test system of series [4] is Mus musculus. In words: Compound was tested for number of animals that remain safe when administered intraperitoneally in mice (total no of deaths =125); 0/3. The series is classed as functional.
Series [5] deals with Mus musculus. In words: Compound was tested for number of animals that remain safe when administered intraperitoneally in mice (total no of deaths =500); 1/3. The series is classed as functional.
The species named for series [6] is Mus musculus. As to the kind of experiment: Compound was tested for weight gain in mice; markedly reduced. Type of series: functional, organism-based.
The test system of series [7] is Mus musculus. As to the kind of experiment: Compound was tested for number of animals that remain safe when administered intraperitoneally in mice (dose 125 mg/kg); deaths 0/3.
For series [8], the system named is Mus musculus. As to the kind of experiment: Compound was tested for number of animals that remain safe when administered intraperitoneally in mice (dose 500 mg/kg); deaths 3/3.
Series [9] deals with Mus musculus. As to the kind of experiment: Compound was tested for number of animals that remain safe when administered intraperitoneally in mice (dose 250 mg/kg); deaths 1/3.
Series [10] relates to Mus musculus. In words: Compound was tested for number of animals that remain safe when administered intraperitoneally in mice (total no of deaths =500); 3/3. The series is classed as functional.
Series [11] has as its system Mus musculus. In words: Compound was tested for number of animals that remain safe when administered intraperitoneally in mice (total no of deaths =750); 2/3. Type of series: functional.
The species entered for series [12] is Mus musculus. As to the kind of experiment: Compound was tested for weight gain in mice; reduced. Type of series: functional, organism-based.
In series [13] the test system is Mus musculus. As to the kind of experiment: Compound was tested for number of animals that remain safe when administered intraperitoneally in mice (total no of deaths =250); 1/3. Type of series: functional.

Counter-ions that a name gives are not always drawn.

The term IC50 denotes the concentration that gives 50% inhibition. Higher therefore signals a need for much substance. The term EC50 denotes the midpoint of the concentration-response curve. Read a low EC50 as a more potent agent. In the case of `C[C@H]1[C@H](OC(=O)CCC(=O)OCC(COC(=O)CCC(=O)O[C@@H]2O[C@@H]3O[C@]4(C)CC[C@H]5[C@H](C)CC[C@@H]([C@H]2C)[C@@]35OO4)C(=O)O)O[C@@H]2O[C@]3(C)CC[C@H]4[C@H](C)CC[C@@H]1[C@@]24OO3` (stereo not given in full), the IC50 with C2G cell line came to 134 nM; with C2D cell line, 231 nM; in the series with TRAMP-C1A, 159 nM; in the series on TRAMP-C2H, 116 nM. A half-maximal response with Plasmodium falciparum (EC50) required 2.4 nM. The Therapeutic index in the series with Mus musculus [1] worked out at 0 mg/kg; in the series on Mus musculus [3], 3 mg/kg; in the series with Mus musculus [4], 0 mg/kg; in the series on Mus musculus [5], 1 mg/kg. For the same compound, the selectivity ratio in series [2] came out at 167.
Turning to `C[C@H]1[C@H](OC(=O)CCC(=O)[O-])O[C@@H]2O[C@@]3(C)CC[C@H]4[C@H](C)CC[C@@H]1[C@@]24OO3.[Na+]` [SODIUM ARESUNATE], in the series filed under Mus musculus [6], the Activity result was “Weight gain markedly reduced”. The compound also displayed an EC50 in the series on Plasmodium falciparum of 1.5 nM. Moreover, the Deaths was 0 deaths in the series on Mus musculus [7], 3 deaths with Mus musculus [8] and 1 deaths in the series with Mus musculus [9]. The selectivity ratio in series [2] is 23.
Consider `Nc1ccn([C@@H]2O[C@H](CO)[C@@H](O)C2(F)F)c(=O)n1` [GEMCITABINE HYDROCHLORIDE], for which the 50% inhibitory concentration (IC50) with C2G cell line came out at 3.7 nM; in the series on C2D cell line it was 11.9 nM; in the series on TRAMP-C1A, 9 nM; with TRAMP-C2H, 4.7 nM.
The matching figures for `C[C@H]1[C@H](OC(=O)CCC(=O)OCC(CO)COC(=O)CCC(=O)O[C@@H]2O[C@@H]3O[C@]4(C)CC[C@H]5[C@H](C)CC[C@@H]([C@H]2C)[C@@]35OO4)O[C@@H]2OC3(C)CC[C@H]4[C@H](C)CC[C@@H]1[C@@]24OO3` (single isomer, unassigned): 15.4 nM, 18.5 nM, 23.3 nM and 9.2 nM.
The matching figures for `COc1cccc2c1C(=O)c1c(O)c3c(c(O)c1C2=O)C[C@@](O)(C(=O)CO)C[C@@H]3O[C@H]1C[C@H](N)[C@H](O)[C@H](C)O1` [DOXORUBICIN]: 28.7 nM, 46.5 nM, 75.9 nM and 30.3 nM.
Turning to `C[C@H]1[C@H](OC(=O)CCC(=O)OCC(COC(=O)CCC(=O)O[C@@H]2O[C@@H]3O[C@]4(C)CC[C@H]5[C@H](C)CC[C@@H]([C@H]2C)[C@@]35OO4)COC(=O)c2cc[n+]([O-])cc2)O[C@@H]2O[C@]3(C)CC[C@H]4[C@H](C)CC[C@@H]1[C@@]24OO3` (stereo not given in full), the Therapeutic index came to 3 mg/kg in the series with Mus musculus [10], 2 mg/kg with Mus musculus [11], 1 mg/kg in the series on Mus musculus [13] and 0 mg/kg with Mus musculus [4]. The IC50 in the series on C2G cell line came to 47.4 nM; in the series with C2D cell line it was 62.1 nM; in the series on TRAMP-C1A it was 84.6 nM; in the series on TRAMP-C2H it was 36.1 nM. Besides, the EC50 in the series with Plasmodium falciparum was 0.53 nM. The selectivity ratio in series [2] came out at 156. For the same compound, the Activity result in the series listed under Mus musculus [12] is “Weight gain reduced”.
`C[C@@H]1CC[C@H]2[C@@H](C)C(=O)O[C@@H]3O[C@@]4(C)CC[C@@H]1[C@]32OO4` [ARTEMISININ] came in with an EC50 with Plasmodium falciparum of 8.8 nM.
